The results in this text go back to publication PMC10879835 (Saudi Journal of Biological Sciences, 2024).

Data set [1] can be described thus: Solubility of MG in solid lipids and surfactants. The class given is physicochemical. The note with it: in Labrafil M 2130 CS. In a few lines:
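1 g of each solid lipid was held in a vial on a magnetic stirrer above its melting point. Test compound was added in increments until saturation, and the amount dissolved was recorded. Samples were filtered through a 0.45 membrane to remove undissolved solid.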

A short description of another data set: Anti-oxidant DPPH assay. The note with it: 30 mins, absorbance at 515 nm. The gist of the method: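 Lipid-nanoparticle and solution formulations of the test compound were made as 1 mg/ml stocks in methanol and diluted to 1–50 ug/ml. Ascorbic acid was the control. Each dilution was mixed 1:1 by volume with 200 μM DPPH. Absorbance at 515 nm was read after 30 min against a methanol blank. % inhibition was taken […], and IC50 came from regression of mean % inhibition on log concentration.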

The subject of a further data set is α-amylase. The data set is described as follows: α-Amylase inhibitory assay. Format: biochemical. The note with it: at 100 µg/mL. In a few lines: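 DNS method. Test compound at 25, 50, 100 and 200 µg/ml, or acarbose at 100 µg/ml as reference, was preincubated 30 min with α-amylase diluted in 20 mM sodium phosphate buffer pH 6.9. 1% w/w starch was then added and the mix held 15 min at 37 ± 0.5 °C. The reaction was stopped with DNS reagent and heated 5 min in boiling water, then read at 540 nm. % inhibition was calculated against a no-sample control and a no-enzyme blank.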

A further data set has as its system α-glucosidase. Briefly: α-Glucosidase inhibitory assay. Format: biochemical. The gist of the method:
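Test sample was preincubated 15 min at 37 °C with α-glucosidase solution (1 U/mL in 0.1 M potassium phosphate buffer, pH 6.8). 5 mM p-nitrophenyl-α-D-glucopyranoside solution was added, with a further 15 min incubation. The reaction was stopped with 0.2 M sodium carbonate and read at 405 nm. Acarbose was the positive control. % inhibition came from control and blank absorbances.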

Consider `O=c1c2cc(O)c(O)cc2oc2cc(O)c([C@@H]3O[C@H](CO)[C@@H](O)[C@H](O)[C@H]3O)c(O)c12` [Mangiferin], for which the “MG solubility in solid lipid” value in data set [1] turned out to be 77.63 ± 5.78 mg/g.

With `O=C1O[C@H]([C@@H](O)CO)C(O)=C1O` [AA, ascorbic acid], the “DPPH IC50” value in “Anti-oxidant DPPH assay” amounted to 23.33 µg/mL.

`C[C@H]1O[C@H](O[C@H]2[C@H](O)[C@@H](O)[C@@H](O[C@H]3[C@H](O)[C@@H](O)C(O)O[C@@H]3CO)O[C@@H]2CO)[C@H](O)[C@@H](O)[C@@H]1N[C@H]1C=C(CO)[C@@H](O)[C@H](O)[C@H]1O` (stereo partly shown) [Acarbose]: the α-amylase inhibitory effect in the data set with α-amylase is recorded as 78.01 ± 7.45%. The compound also showed a α-glucosidase inhibition in the data set on α-glucosidase of 63.43 ± 4.02%.
